Where “and” joins values, the source holds several entries; their conditions need not be identical. Equal entries are not always repeated.
Experiments:
Mus musculus [1] = test: Percent suppression of plaque forming cells in spleen cell suspension at a dose of 50 mg/kg, po. in AKR mice, p<0.05; type: functional
Rattus norvegicus [2] = test: Antiinflammatory activity against D-adjuvant arthritis in uninjected rat paw at the dose of 50 mg/kg by oral administration; type: functional
Procedure, shortened: (§1)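 Rat developing adjuvant arthritis screen with oral dosing on a prophylactic protocol. Percent change in body weight versus untreated animals was recorded as a preliminary toxicity sign. Significance was assessed against controls by two-tailed Student's t test, p < 0.05.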

Rattus norvegicus [3] = test: Antiinflammatory activity against D-adjuvant arthritis in injected rat paw at the dose of 50 mg/kg by oral administration; type: functional
Mus musculus [4] = test: Percent suppression of plaque forming cells in spleen cell suspension at a dose of 100 mg/kg, po. in AKR mice, p<0.05; type: functional
Rattus norvegicus [5] = test: Antiinflammatory activity against carrageenan induced rat paw edema (CPE), dosed orally; type: functional
Procedure, shortened: (§2)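 Male Sprague–Dawley rats (150 ± 10 g), five per group. Compound or vehicle given orally in 0.5% methylcellulose 1 h before subplantar injection of 0.1 mL 1% carrageenan in saline into the right hind paw. Paw volume measured by mercury displacement before dosing and 3 h after carrageenan; the difference is the edema volume. ANOVA with Dunnett's t test.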

Mus musculus [6] = test: Percent suppression of plaque forming cells in spleen cell suspension at a dose of 200 mg/kg, po. in AKR mice, p<0.05; type: functional
Rattus norvegicus [7] = test: Antiinflammatory activity dosed orally against D-adjuvant arthritis in uninjected rat paw at 50 mg/kg; type: functional; settings: route oral
Rattus norvegicus [8] = test: Antiinflammatory activity dosed orally against carrageenan induced rat paw edema(CPE).value in the parentheses is the dose(mg/kg).; type: functional; procedure, shortened: as §2
Rattus norvegicus [9] = organism: Rattus norvegicus; test: Antiinflammatory activity in D-adjuvant induced arthritis in rat measured by the change in body weight; type: functional; parameters: concentration or dose not given beside the values
Rattus norvegicus [10] = test: Antiinflammatory activity against D-adjuvant arthritis in uninjected rat paw at the dose of 10 mg/kg by oral administration; type: functional
Rattus norvegicus [11] = test: Antiinflammatory activity against D-adjuvant arthritis in injected rat paw at the dose of 10 mg/kg by oral administration; type: functional
Rattus norvegicus [12] = test: Antiinflammatory activity against D-adjuvant arthritis in uninjected rat paw at the dose of 5 mg/kg by oral administration; type: functional
Rattus norvegicus [13] = test: Antiinflammatory activity against D-adjuvant arthritis in injected rat paw at the dose of 5 mg/kg by oral administration; type: functional
Rattus norvegicus [14] = test: Antiinflammatory activity dosed orally against carrageenan induced rat paw edema(CPE); type: functional; procedure, shortened: as §2
Rattus norvegicus [15] = test: Antiinflammatory activity dosed orally against D-adjuvant arthritis in rat measured by the change in the weight of the body; type: functional
Rattus norvegicus [16] = test: Antiinflammatory activity against D-adjuvant arthritis in injected rat paw at the dose of 1.0 mg/kg by oral administration; type: functional; procedure, shortened: as §1
Rattus norvegicus [17] = test: Antiinflammatory activity against D-adjuvant arthritis in injected rat paw at the dose of 2.5 mg/kg by oral administration; type: functional
Procedure, shortened: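 Rats dosed orally in a developing adjuvant arthritis screen; swelling of the adjuvant-injected paw scored against untreated arthritic controls. Significance by two-tailed Student's t test, p < 0.05. Percent change in body weight versus untreated animals recorded as a preliminary toxicity indication.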

Rattus norvegicus [18] = test: Antiinflammatory activity dosed orally against D-adjuvant arthritis in rat.; type: functional
Rattus norvegicus [19] = test: Antiinflammatory activity against D-adjuvant arthritis in uninjected rat paw at the dose of 1.0 mg/kg by oral administration; settings: read-out: Inhibition
Rattus norvegicus [20] = test: Antiinflammatory activity dosed orally against D-adjuvant arthritis in injected rat paw at 100 mg/Kg; type: functional; settings: po
Mus musculus [21] = test: Percent suppression of plaque forming cells in spleen cell suspension at a dose of 125 mg/kg, po. in AKR mice; type: functional
Rattus norvegicus [22] = test: Antiinflammatory activity dosed orally against D-adjuvant arthritis in uninjected rat paw at 100 mg/Kg; type: functional; settings: po
Rattus norvegicus [23] = test: Antiinflammatory activity dosed orally against D-adjuvant arthritis in injected rat paw at 50 mgKg; type: functional

CCN(CC)CC(=O)Nc1nc2cc3nc(NC(=O)CN(CC)CC)sc3cc2s1
Activity (Mus musculus [1]): 67%
inhibition in vivo at 50 mg/kg (Rattus norvegicus [2]): 98%
inhibition in vivo at 50 mg/kg (Rattus norvegicus [3]): 76%
Activity (Mus musculus [4]): 82%
Inhibition (Rattus norvegicus [5]): 9%
Activity (Mus musculus [6]): 83%
inhibition in vivo at 50 mg/kg (Rattus norvegicus [7]): 98%

CC1CCC(NCC(=O)Nc2nc3cc4nc(NC(=O)CNC5CCC(C)CC5)sc4cc3s2)CC1 (centres undefined)
inhibition in vivo at 50 mg/kg (Rattus norvegicus [2]): 54%
Inhibition (Rattus norvegicus [8]): 3%
inhibition in vivo at 50 mg/kg (Rattus norvegicus [3]): 21%
Activity (Rattus norvegicus [9]): -4%

Nc1nc2cc3sc(N)nc3cc2s1
inhibition in vivo at 10 mg/kg (Rattus norvegicus [10]): 100%
inhibition in vivo at 10 mg/kg (Rattus norvegicus [11]): 88%
Inhibition (Rattus norvegicus [5]): 4%
Activity (Rattus norvegicus [9]): -30%

CCN(CC)CC(=O)Nc1nc2cc3sc(NC(=O)CN(CC)CC)nc3cc2s1.Cl.Cl
inhibition in vivo at 5 mg/kg (Rattus norvegicus [12]): 0%
Inhibition (Rattus norvegicus [5]): 9%
inhibition in vivo at 5 mg/kg (Rattus norvegicus [13]): 11%
Activity (Rattus norvegicus [9]): -33%

CCN(CC)C(C)C(=O)Nc1nc2cc3nc(NC(=O)C(C)N(CC)CC)sc3cc2s1.Cl.Cl (centres undefined)
inhibition in vivo at 50 mg/kg (Rattus norvegicus [2]): 0%
Inhibition (Rattus norvegicus [14]): 0%
Activity (Rattus norvegicus [15]): -19%
inhibition in vivo at 50 mg/kg (Rattus norvegicus [3]): 0%

COc1ccc2c(c1)c(CC(=O)O)c(C)n2C(=O)c1ccc(Cl)cc1 [INDOMETHACIN]
Inhibition (Rattus norvegicus [14]): 63% and 34%
inhibition in vivo at 1 mg/kg (Rattus norvegicus [16]): 61%
inhibition in vivo at 2.5 mg/kg (Rattus norvegicus [17]): 71%
Body weight change (Rattus norvegicus [18]): 18% and 28%
inhibition in vivo at 1 mg/kg (Rattus norvegicus [19]): 69%

CCN(CC)CCOc1ccc2c(c1)C(=O)c1cc(OCCN(CC)CC)ccc1-2 [TILORONE]
inhibition in vivo at 100 mg/kg (Rattus norvegicus [20]): 59%
Activity (Mus musculus [21]): 28%
inhibition in vivo at 100 mg/kg (Rattus norvegicus [22]): 45%
Inhibition (Rattus norvegicus [23]): 53%
Inhibition (Rattus norvegicus [5]): 0%
Activity (Rattus norvegicus [9]): 10%

Source: ChEMBL document CHEMBL1125290, “Bis basic substituted diaminobenzobisthiazoles as potential antiarthritic agents” (1992)
